From PubChem BioAssay
Shown is part of a subset that was picked to be rich in hits.
CHOP inhibitor: blocks CHOP induction under ER stress. 220,000 compounds, 3.8% hits. AID 2732. CHO-K1 CHOP-promoter luciferase, tunicamycin-induced, 15-18 h. inhibition, % at 10 µM;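 active = compounds that reduced the stress-induced luciferase reporter signal by more than about 70% of percent inhibition, limit read from the data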
UPR XBP1 act: adaptive UPR (XBP1) activation; 330,000 compounds, 0.33% hits; activation, % at 20 µM; CHO-XBP1 luciferase reporter, IRE1-XBP1 UPR activation, luminescence; percent of tunicamycin response, DMSO as zero;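 active = versus positive control, 20 µM dose yields 30% or more activation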
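assay system = CHO-XBP1 luciferase reporter cells | amount = 1000 cells/well | buffer or medium = F12 plus 10% FBS | compound dosing = single point, 20 µM final compound, 1% DMSO | incubation = 16-18 h cell attachment at 37 °C, then 6 h compound exposure | detection = Steady-Glo luminescence read | controls = tunicamycin 10 µg/mL and vehicle-only wells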
CHOP UPR activ: activators of apoptotic arm of unfolded protein response (CHOP) | activation, % at 10 µM | 330,000 compounds, 0.34% hits | CHO-CHOP luciferase reporter, UPR activation, luminescence; percent of tunicamycin response over DMSO baseline;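 active = at 10 µM dose, activation of 40% or more, normalized to positive control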
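Test system: CHO-CHOP cells, stable luciferase reporter of PERK-eIF2a-CHOP signalling | Quantity: 500 CHO-CHOP cells per well | Buffer or medium: F12 plus 10% serum | Compound dosing: 10 µM single point, 0.5% DMSO | Schedule: 6 h compound treatment, 37 °C | Signal: Luciferase luminescence | Control set: Tunicamycin high control, DMSO low control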
Beta2AR agonist: human beta-2 adrenergic receptor agonism by FAP; AID 504454; P07550; response, % (no concentration beside the values); Am2.2-beta2AR cells, FAP receptor internalization, flow cytometry; 340,000 compounds, 0.43% hits;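 active = response above a set limit, near 3 SD of response in nonfluorescent compounds, cut at about 42% in these data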
Target sequence (P07550 whole entry, looked up): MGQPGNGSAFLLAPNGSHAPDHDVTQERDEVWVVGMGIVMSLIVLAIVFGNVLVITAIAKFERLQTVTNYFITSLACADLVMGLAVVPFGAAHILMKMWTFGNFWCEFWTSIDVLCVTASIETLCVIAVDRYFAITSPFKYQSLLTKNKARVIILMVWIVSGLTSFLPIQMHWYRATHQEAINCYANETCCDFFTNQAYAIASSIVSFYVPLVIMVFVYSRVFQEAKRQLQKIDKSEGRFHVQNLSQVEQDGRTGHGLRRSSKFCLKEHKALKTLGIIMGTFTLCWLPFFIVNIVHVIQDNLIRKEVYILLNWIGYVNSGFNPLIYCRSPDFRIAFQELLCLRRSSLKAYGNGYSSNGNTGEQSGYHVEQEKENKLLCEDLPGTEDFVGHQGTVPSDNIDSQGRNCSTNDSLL
VLA-4 inh: inhibition in a human VLA-4 binding assay | P13612 | VLA-4 expressing cells, ligand binding flow cytometry | inhibition, % (about 7 µM as worked out from the volumes in the protocol) | 330,000 compounds, 0.2% hits | AID 2557; in the data active = inhibition above about 50%
Large screens that a line does not name were inactive.

Cc1cc(C)c2c(N)c(C(=O)Nc3ncc(C)s3)sc2n1	CHOP inhibitor 96
Cn1cc(Cl)c(/C=C(\C#N)S(=O)(=O)c2ccccc2)n1	none
COc1ccc2cc(CCNC(=O)c3ccc(S(=O)(=O)N4CCCC4)cc3)c(=O)[nH]c2c1	none (no result: CHOP inhibitor)
CCOC(=O)C1CCN(C(=O)CSCc2nc(-c3ccc(OCC)cc3)oc2C)CC1	CHOP inhibitor 77
O=[N+]([O-])c1ccccc1S(=O)(=O)NC1CCCCCCC1	none (no result: CHOP inhibitor)
O=C1CC(C2CCCO2)C(=O)N1c1ccc(Cl)c(Cl)c1 (centres undefined)	none
Cc1ccc(-n2nc(C)c3c(C)c(CCC(=O)NCc4ccco4)c(C)nc32)cc1	CHOP inhibitor 70.2
Cc1ccc(S(=O)(=O)CC(=O)Nc2nc(-c3ccccc3)cs2)cc1	CHOP inhibitor 90
CC(C)=CCC/C(C)=C/C=N/NC(=O)c1ccc([N+](=O)[O-])cc1	none
N#Cc1ccsc1NC(=O)CN1CCN(S(=O)(=O)c2ccc3ccccc3c2)CC1	CHOP inhibitor 78
Clc1cccc(OCc2nc(-c3ccncc3)no2)c1	none
CCCCN(CC)S(=O)(=O)c1ccc(C(=O)Nc2nnc(-c3ccccc3Cl)o2)cc1	CHOP inhibitor 87.8
CC(=O)N1N=C(c2ccc(C)cc2)OC1c1ccc(Br)cc1 (centres undefined)	CHOP inhibitor 93
CC(/C=C/C=C/c1ccccc1)=N/NC(=O)C(O)c1ccccc1 (centres undefined)	none
COC(=O)c1c[nH]c(=S)n1Cc1ccccc1	none (no result: CHOP inhibitor, UPR XBP1 act, CHOP UPR activ, VLA-4 inh)
COc1ccc(CNc2nc(-c3cccnc3)nn2C(=O)CC(C)C)cc1	CHOP inhibitor 83.5
CCOC(=O)c1cc(CC)sc1NC(=O)c1cc(OC)c(OC)c(OC)c1	CHOP inhibitor 90.4
COc1ccccc1-c1nnc(SCC(=O)NCc2c(C)c(Cl)cc(C(C)C)c2O)o1	CHOP inhibitor 75
C=C1CCC[C@]2(C)C[C@H]3OC(=O)C(CNC(C)(CO)CO)[C@H]3CC12 (some centres undefined)	none (no result: CHOP inhibitor)
COc1ccc(N=Nc2[nH]c3ccc(C)cc3c2O)cc1	CHOP inhibitor 91
Cc1cc(C)n(CCC(=O)N/N=C/c2c(O)ccc3ccccc23)n1	CHOP inhibitor 87.6
O=C(NC1CCCN(Cc2ccccc2F)C1)C1CCC1 (centres undefined)	none (no result: CHOP inhibitor)
CCOc1cc(NC(=O)C2CC2)c(OCC)cc1NC(=O)c1cccc(F)c1	none (no result: CHOP inhibitor)
CCc1cccc2c1Sc1ccccc1CC2N1CCNCC1 (centres undefined)	none (no result: CHOP inhibitor)
CCC1CCCCN1S(=O)(=O)c1ccc(NC(=O)c2ccncc2)cc1 (centres undefined)	none (no result: CHOP inhibitor)
Cc1ccc(N2C(=O)C3C4C=CC(CNC(=S)N5CCN(c6cccc(C)c6)C(C)C5)(O4)C3C2=O)cc1 (centres undefined)	CHOP inhibitor 92.4
O=C(Nc1ccc(C(F)(F)F)cc1[N+](=O)[O-])O[C@H]1[C@H](Cc2ccccc2)NS(=O)(=O)[C@H]2C[C@@H]3C=C[C@]12O3	none (no result: CHOP inhibitor)
CS(=O)(=O)N1CCN(c2ccccc2NC(=O)c2cccs2)CC1	none
Cc1ccc(S(=O)(=O)N2CCC(=O)N(CCOCc3cccc(C(F)(F)F)c3)CC2)cc1	CHOP inhibitor 79.1 (no result: VLA-4 inh)
CCn1c(C)cc(/C=C2\SC(=O)N(CC(=O)Nc3ccc(C)c(C)c3)C2=O)c1C	CHOP inhibitor 93
C(=N\n1cnnc1)/c1ccc(OCc2ccccc2)cc1	none
O=c1c2c3nc4ccccc4nc3n(-c3ccc4c(c3)OCCO4)c2ncn1C1CCCC1	CHOP UPR activ 77, Beta2AR agonist 53 (no result: CHOP inhibitor)
CCN(CC(=O)NCc1cccs1)S(=O)(=O)c1ccc(F)cc1	none (no result: CHOP inhibitor)
COc1ccccc1CCNCc1ccc(OC)c(OCc2ccccc2)c1	CHOP inhibitor 82
NC(=S)n1[nH]c(-c2ccc([N+](=O)[O-])cc2)c(N=Nc2ccccc2[N+](=O)[O-])c1=O	CHOP inhibitor 85 (no result: UPR XBP1 act, CHOP UPR activ, VLA-4 inh)
COc1ccccc1-c1nc(-c2ccc(Br)o2)no1	CHOP inhibitor 73
c1ccc(-n2nc3c(ccc4cnnc43)[nH]2)cc1	CHOP inhibitor 86
NC(=O)c1nn(-c2cccc(Cl)c2)c(=O)cc1O	none
Cc1ccc(Cl)cc1NC(=O)c1cc(S(=O)(=O)N2CCOCC2)cn1C	none (no result: CHOP inhibitor)
COc1ccccc1CC(=O)N(Cc1ccccc1)c1cccc(C)c1	none (no result: CHOP inhibitor)
COc1c2occc2c(OC)c2c(=O)cc(C(F)(F)C(F)(F)F)oc12	CHOP inhibitor 83
O=[N+]([O-])c1ccccc1Nc1c2ccccc2nc2ccccc12	CHOP inhibitor 93
Cc1ccc(NC(=O)CCCc2ccccc2)c([N+](=O)[O-])c1	none (no result: CHOP inhibitor)
CCOC(=O)C1CCN(C(=O)COC(=O)c2ccccc2OCC)CC1	none (no result: CHOP inhibitor)
CN1CCN(c2oc(COc3ccc(-c4ccccc4)cc3)nc2C#N)CC1	CHOP inhibitor 86.9
O=c1[nH]c2ccc(Br)cc2c(-c2ccccc2)c1N1CCOCC1	CHOP inhibitor 77.3
Cc1noc(C)c1S(=O)(=O)Nc1ccc2c(c1)C(=O)N([C@H](C)CO)C[C@@H](C)[C@@H](CN(C)Cc1ccc3c(c1)OCO3)O2	none (no result: CHOP inhibitor)
O=Cc1c[nH]c2cccc(OCc3ccccc3)c12	none (no result: CHOP inhibitor, VLA-4 inh)
COC(=O)c1cccc(NC(=O)CSc2nnc(C3CC3)n2C)c1	none (no result: CHOP inhibitor)
CC(C)(C)c1ccc(S(=O)(=O)Nc2ccc(Cc3ccncc3)cc2)cc1	CHOP inhibitor 79.3
O=C(Nc1cnn(Cc2ccc(F)cc2)c1)c1noc2c1CCCC2	none
Cc1ccc(-c2noc(COc3ccccc3C)n2)cc1	CHOP inhibitor 90
COc1cc(NC(=O)C(=O)NNC(=O)C2CCCCC2)c(OC)cc1Cl	CHOP inhibitor 84.6
CC1CCCC(NC(=O)C2N(CCCN3CCCC3)C(=O)C3C(C(=O)Nc4cccc(Cl)c4)C4C=CC32O4)C1C (centres undefined)	none (no result: CHOP inhibitor)
CCC(Oc1cc(Cl)ccc1Cl)C(=O)NN1C(=O)C2C3CCC(C3=C(C)C)C2C1=O (centres undefined)	CHOP inhibitor 87
COc1cccc(-c2nc(-c3ccccc3)nc(N3CCN(C)CC3)c2C#N)c1	CHOP inhibitor 77
Cc1nn(C(C)C(=O)NCCc2cccs2)c(=O)c2nn(-c3ccccc3)c(C)c12 (centres undefined)	none (no result: CHOP inhibitor)
CCOc1ccc(-c2c(=O)n(OCc3ccc([N+](=O)[O-])cc3)c3ccccc3[n+]2[O-])cc1	UPR XBP1 act 36 (no result: Beta2AR agonist)
Cc1ccc(Oc2ncnc(N)c2[N+](=O)[O-])cc1	none
c1ccc2c3c([nH]c2c1)-c1[nH]ncc1CC3	CHOP inhibitor 71
COc1cc(OC)c(OC)cc1/C=C(\C#N)C(=O)NCc1cccs1	none (no result: CHOP inhibitor)
O=C(CCCCCNc1nc(=S)[nH]c2ccccc12)NCc1ccccc1Cl	none (no result: Beta2AR agonist)
CC(Oc1cccc([N+](=O)[O-])c1)C(=O)NCCC1=CCCCC1 (centres undefined)	none (no result: CHOP inhibitor)
COc1ccc(Oc2cn[nH]c2-c2ccc(OCC(=O)NN)cc2O)cc1	none (no result: CHOP inhibitor)
CC1CCN(S(=O)(=O)c2cccc(C(=O)NCc3cccs3)c2)CC1	CHOP inhibitor 73
Cc1cccc(C)c1OCCn1nc(C(=O)O)c2ccccc2c1=O	CHOP inhibitor 72
Cc1ccccc1-c1cc(-c2ccccc2O)n[nH]1	CHOP inhibitor 79.5
CCOC(=O)c1c(NC(=O)CN(CC)CC)sc2c1CCN(C(=O)OCC)C2	CHOP inhibitor 74.6
CC(C)c1nc2sc3c(=O)[nH]cnc3c2c2c1CCC2	none
